# Arbovirus anti – antivirals against arbovirus infection; AID 1251; inhibition, % at 10 µM; arbovirus infection cell-based antiviral screen; 200,000 compounds, 0.37% hits; in the data active = inhibition above about 30%
# m-calpain inh – inhibitors of pig calpain II; purified calpain II, fluorogenic peptide substrate, 30 min; 220,000 compounds, 0.37% hits; inhibition, % at 16 µM;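 active = inhibition above about 50%, limit read from the data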
# PKD1 inh – blocks activity of human protein kinase D1; Q15139; PKD1 kinase fluorescence polarization assay; inhibition, % (test concentration not listed); 200,000 compounds, 0.056% hits; AID 797; in the data active = inhibition above about 50%
# Target sequence (Q15139 whole entry, looked up): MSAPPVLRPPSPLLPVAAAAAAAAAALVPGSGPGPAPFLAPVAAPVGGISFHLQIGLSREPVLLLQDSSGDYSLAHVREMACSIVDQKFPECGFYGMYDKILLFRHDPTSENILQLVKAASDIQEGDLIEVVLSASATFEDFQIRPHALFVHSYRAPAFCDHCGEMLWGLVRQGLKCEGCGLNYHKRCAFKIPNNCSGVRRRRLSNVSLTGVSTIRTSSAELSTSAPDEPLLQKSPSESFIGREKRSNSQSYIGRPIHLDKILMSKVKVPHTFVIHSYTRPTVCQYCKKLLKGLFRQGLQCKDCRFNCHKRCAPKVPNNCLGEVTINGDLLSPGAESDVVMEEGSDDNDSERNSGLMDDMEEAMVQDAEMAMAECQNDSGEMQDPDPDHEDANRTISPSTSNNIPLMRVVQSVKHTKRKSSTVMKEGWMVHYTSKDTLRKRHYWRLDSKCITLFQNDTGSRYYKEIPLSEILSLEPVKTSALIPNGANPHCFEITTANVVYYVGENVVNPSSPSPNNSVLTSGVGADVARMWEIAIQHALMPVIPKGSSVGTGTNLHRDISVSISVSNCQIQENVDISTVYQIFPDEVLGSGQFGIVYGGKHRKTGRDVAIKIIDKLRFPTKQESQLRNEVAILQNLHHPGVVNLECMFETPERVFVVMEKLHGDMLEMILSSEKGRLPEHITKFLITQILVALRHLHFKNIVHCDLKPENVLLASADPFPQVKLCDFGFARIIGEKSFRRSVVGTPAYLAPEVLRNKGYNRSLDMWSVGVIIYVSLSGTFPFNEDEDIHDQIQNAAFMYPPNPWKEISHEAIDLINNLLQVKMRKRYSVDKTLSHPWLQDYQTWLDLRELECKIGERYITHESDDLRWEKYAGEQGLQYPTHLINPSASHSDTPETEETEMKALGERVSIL
# Mdm2 ligase inh – inhibitors of human Mdm2 E3 ubiquitin ligase. cell-based MDM2 ubiquitination luciferase reporter, 2 h; 0 = plate control, 100 = twice control, blank-subtracted. 210,000 compounds, 0.11% hits. signal enhancement, % at 5 µM. AID 1230;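 active = signal enhancement of 30% or more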;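 also: luminescence tracks abundance of the self-degrading MDM2-luciferase fusion protein; higher signal means inhibition of MDM2 E3 ligase activity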
#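 test system = mammalian cells stably expressing self-ubiquitinating, self-degrading MDM2 E3–luciferase fusion | quantity = 2000 cells/well | incubation = cell settling 4 h, compound treatment 2 h, both 37 °C | signal = luminescence with SteadyLite reagent, 15 min at room temperature | evaluation = % enhancement relative to plate controls after blank subtraction | benchmarks = plate controls and plate blanks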
# ROMK mod – modulates human ROMK potassium channel activity. P48048. Tet-inducible ROMK, thallium flux fluorescence; actives lie on both sides. B-score at 10 µM. 130,000 compounds, 2% hits. AID 1918;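 active = signal ratio slope over the read window, or its plate-corrected B-score, at least 3 SD from the plate mean, either direction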;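 also: B-score of the F/F0 ratio slope over 7 to 12 s after thallium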
# KCC2 mod – modulates chloride dependent transport by human KCC2 | KCC2 cells, thallium flux FluoZin-2 fluorescence | B-score of Tl+ flux slope (higher = more flux/activation; lower = inhibition) at 10 µM | 190,000 compounds, 2.2% hits;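 active = thallium flux slope and its plate-corrected score both differing from the plate sample mean at a set confidence after two filtering rounds, in either direction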;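 also: slope of fluorescence scaled to starting intensity during 10 to 20 s after thallium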
# KCC2 sec1 – confirmation of human KCC2 transport modulators | 3,700 compounds, 15% hits | HEK293-KCC2, thallium flux, FluoZin2 fluorescence; active compounds read high | shares compounds with KCC2 mod | AID 1713 | normalised thallium flux (F/F0 slope) at 10 µM;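 active = thallium flux slope above the same plate's solvent-only control mean plus 3 SD; inconclusive = the two replicate wells disagree; inactive = no significant difference from solvent-only control wells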
# KCC2 bumet counter – thallium flux persisting under bumetanide in KCC2 cells, counter-screen secondary assay. shares compounds with KCC2 mod. HEK293-KCC2 + bumetanide/ouabain, thallium flux FluoZin2; active compounds read high. normalized thallium flux at 10 µM. 3,700 compounds, 49% hits. AID 1714;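 active = thallium entry rate above the same plate's blocked-transporter control wells by more than 3 SD; inconclusive = the two repeat wells disagree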;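 also: raw slope of fluorescence over initial fluorescence between 10 and 20 s after thallium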
# KCC2 sec2 – KCC2 (human) modulation, second secondary assay; shares compounds with KCC2 mod; HEK293-KCC2, thallium flux FluoZin2 fluorescence; actives lie on both sides; F/F0 rise rate, 10–20 s post-thallium; normalized thallium flux at 10 µM; 3,700 compounds, 23% hits; AID 1715;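 active = thallium flux slope more than 3 SD above or below the plate's solvent-only control mean, mostly below; inconclusive = the two repeat wells disagreed; inactive = no significant shift from solvent-only controls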;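 also: raw slope with 0.1% DMSO as baseline and bumetanide as block control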
# HEK293 Tl flux – parental HEK flux effect, counter-screen. 3,700 compounds, 46% hits. thallium flux rate (normalised fluorescence) at 10 µM. shares compounds with KCC2 mod. HEK293 parental cells, thallium flux FluoZin2, ouabain; baseline-ratio fluorescence slope, 10–20 s after thallium;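 active = thallium flux rate significantly above the same plate's solvent-only control wells, beyond their mean plus 3 SD; inconclusive = the two replicate wells gave conflicting results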
# KCC2 ouabain – modulates human KCC2 on retest with ouabain; AID 1717; 3,700 compounds, 48% hits; HEK293-KCC2, thallium flux FluoZin2 fluorescence; bidirectional: low = inhibitor, high = activator; shares compounds with KCC2 mod; raw Tl+ flux slope (below DMSO = inhibition, above = activation) at 10 µM;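 active = thallium flux slope beyond 3 SD from same-plate DMSO control mean in most replicates, usually higher, sometimes lower; inconclusive = repeat tests gave conflicting results; inactive = no significant difference from controls in most replicates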;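 also: slope of initial-normalized fluorescence between seconds 10 and 20 after thallium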
# HEK counter2 – acts in parental HEK cells, second KCC2 counter-screen | 3,700 compounds, 33% hits | thallium flux slope at 10 µM | HEK293 parental, thallium flux FluoZin-2 fluorescence slope | shares compounds with KCC2 mod | AID 1718;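 active = thallium flux slope above the same plate's solvent-control mean plus 3 SD in both duplicate wells; inconclusive = duplicate wells that disagreed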;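 also: run without ouabain in cells lacking the KCC2 cotransporter; slope of fluorescence scaled to its starting value between 10 and 20 s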
# Active calls of the source: *; i = inactive; ? = inconclusive; · = no result given. Shown are actives, neighbours in structure and some others; about 3.7% of the full set was active somewhere.
SMILES,Arbovirus anti,m-calpain inh,PKD1 inh,Mdm2 ligase inh,ROMK mod,KCC2 mod,KCC2 sec1,KCC2 bumet counter,KCC2 sec2,HEK293 Tl flux,KCC2 ouabain,HEK counter2
COc1ccc(N(C)S(=O)(=O)c2ccc(Cl)c(C(=O)NCCc3ccc(Cl)cc3)c2)cc1,-4.6,22.6,3.9,-16.3,-0.997,-6.14*,0.0135,0.00309,0.0181*,0.00541*,0.00949*,0.0086
COc1ccc(S(=O)(=O)NC(CCSC)C(=O)NC2CCCCC2)cc1 (stereo unspecified),8.5,35.3,-3.6,-17.9,-0.0168,0.101,·,·,·,·,·,·
CCC(Sc1nc(C)cc(=O)[nH]1)C(=O)Nc1sc2c(c1C#N)CCCC2 (stereo unspecified),15.3,-26.1,-18.2,-4.9,-0.603,·,0.00609,0.00451,0.0256*,0.0065,0.0168,0.0098
CCCn1c(=O)c2c(C(F)(F)F)cc(-c3ccco3)nc2n(CCC)c1=O,0.4,i,-7.2,-4.2,0.617,-0.0591,·,·,·,·,·,·
Clc1ccc(OCc2cn3ccccc3n2)c2ncccc12,-5.1,-23.6,-4.1,5.7,0.112,-3.74*,0.00621,0.0063,0.0301,0.00662,0.0173,0.00955
O=C1CCCN1CCCNC(=S)Nc1ccc(Cl)cc1Cl,5.1,-12.1,-3.8,-8.0,-0.673,0.323,·,·,·,·,·,·
COc1ccc(-c2cc(C(=O)Nc3ccccc3O)c3ccccc3n2)cc1OC,21.3,-141.5,-8.7,-5.8,-0.191,0.738,·,·,·,·,·,·
O=[N+]([O-])c1ccc(OCc2nnc(-c3ccccc3)o2)cc1,5.0,28.4,-0.9,-12.7,0.117,2.11,·,·,·,·,·,·
CCOC(=O)C1=C(CBr)NC(=O)NC1C (stereo unspecified),4.3,-16.8,-8.8,-9.9,0.8,-1.16,·,·,·,·,·,·
CCN(CC)C(=O)CSc1nc2ccsc2c(=O)n1CCCC(=O)NCCc1ccc(S(N)(=O)=O)cc1,1.6,26.1,-10.9,-9.9,0.0701,-0.0693,·,·,·,·,·,·
[N-]=[N+]=CC(=O)C(c1ccccc1)(c1ccccc1)c1ccccc1,·,-11.3,·,8.2,-0.0206,0.637,·,·,·,·,·,·
CN(C)c1ccc(C2/C(=C(/O)c3ccccc3)C(=O)C(=O)N2CCCC(=O)O)cc1 (stereo unspecified),·,-8.6,·,·,·,-0.372,·,·,·,·,·,·
O=C(NCCC1=CCCCC1)C1CCN(S(=O)(=O)c2cnc[nH]2)CC1,14.5,-18.1,-3.8,-11.6,0.326,0.466,·,·,·,·,·,·
CCc1nnc(NC(=O)COc2ccccc2[N+](=O)[O-])s1,·,-6.8,·,-14.9,·,·,·,·,·,·,·,·
CC/C(=N\NC(=S)Nc1cccc(C)c1)c1ccccc1,0.6,29.8,8.6,-14.6,0.188,34.4*,0.021*,0.1*,0.0377,?,0.0666*,0.0277*
CCC(Oc1ccc2c(=O)c(-c3ccccc3OC)coc2c1)C(=O)OCc1ccccc1 (stereo unspecified),-1.7,12.5,0.2,·,0.0227,-2.25,·,·,·,·,·,·
C/C(=N\NC(=S)NCc1ccccc1)c1cccc(Br)c1,7.3,21.8,-3.7,·,0.321,4.83*,0.0164,0.0165*,0.029,0.00835,0.0176,0.0112
Cc1cccc(C)c1NC(=S)N=Nc1c(O)n(C)c2ccc(S(=O)(=O)N3CCOCC3)cc12,-3.2,-58.8,0.8,0.3,-1.58,4.38*,0.0104,0.0272*,0.035,0.012*,0.0275,0.0118*
CCCCOC(=O)C1=C(C)NC2=C(C(=O)CCC2)C1c1cc(OC)ccc1OC (stereo unspecified),-1.6,-34.4,-5.0,5.1,·,7.52*,0.00713,0.00561,0.0292,0.00654,0.0192,0.00915
Cc1cc(-c2n[nH]c(=S)n2/N=C/c2ccc(C)o2)n[nH]1,·,-20.0,·,3.9,·,-0.311,·,·,·,·,·,·
Cc1ccccc1NC(=O)c1ccc(-c2ccc(Cl)cc2Cl)o1,19.7,-1.9,-5.5,4.8,0.129,·,·,·,·,·,·,·
O=C(Nc1nnc(-c2cccc(F)c2)s1)Nc1ccccc1F,-1.4,-8.8,-3.2,-7.7,0.00662,3.8*,0.00637,0.00476,0.0309,0.00737,0.0201,0.0113
O=C(c1cnc(N2CCN(c3ccccn3)CC2)c2ccccc12)N1CCN(c2cccc(Cl)c2)CC1,1.1,-397.2,-0.9,-6.2,0.00707,0.404,·,·,·,·,·,·
CC(=O)Nc1sc(N/N=C/c2ccccc2F)nc1-c1ccc(C)cc1,·,-13.1,·,-81.4,·,0.169,·,·,·,·,·,·
O=[N+]([O-])c1cccc(Cl)c1CSc1ccccn1,-3.0,42.2,0.8,5.0,0.653,-0.517,·,·,·,·,·,·
SMILES,Arbovirus anti,m-calpain inh,PKD1 inh,Mdm2 ligase inh,ROMK mod,KCC2 mod,KCC2 sec1,KCC2 bumet counter,KCC2 sec2,HEK293 Tl flux,KCC2 ouabain,HEK counter2
COc1ccc(-n2cc(CNCc3cccnc3)c(-c3cccc(F)c3)n2)cc1,-9.3,-1.2,-3.7,-10.4,-3.2,-0.00786,·,·,·,·,·,·
C=CCN(c1ccc(OC)cc1)S(=O)(=O)c1ccc(Cl)c(C(=O)OCC(=O)NC2CC2)c1,7.6,-11.1,6.8,-3.4,0.0746,-3.79*,0.00925,0.00707,?,0.00598,0.0143*,0.00971
COCCNC(=S)NCCc1ccc(Cl)cc1Cl,-9.2,4.0,-0.2,-10.0,0.0407,1.1,·,·,·,·,·,·
COc1ccc(C(=O)NC(=S)N2CCCCC2)cc1[N+](=O)[O-],1.7,8.9,-9.5,-12.6,·,6.77*,0.0117,0.0212*,0.0354,0.012*,0.0261,?
Cc1cc(=S)c2cccc(C)c2[nH]1,0.3,-20.3,-0.5,-11.4,0.0723,·,·,·,·,·,·,·
COc1ccccc1CNc1ccc(CNc2ncn[nH]2)cc1,-6.6,-1.8,-7.2,-5.7,-1.06,0.63,·,·,·,·,·,·
COc1ccc(OC)c(NC(=O)C(Sc2ccccc2)c2ccccc2)c1 (stereo unspecified),-5.0,31.7,-12.7,-4.2,·,·,0.0157,0.00355,0.0301,0.00698,0.0165,0.00937
C/C(=N\NC(=S)NCc1ccccc1)c1ccc2ccccc2c1,2.7,13.3,-2.0,-3.5,1.08,6*,0.00854,0.0192*,0.0273,0.00851*,?,0.00931
CC(C)CC(c1nnnn1CC1CCCO1)N1CCN(c2nc3ccccc3s2)CC1 (stereo unspecified),9.4,8.0,-9.7,3.1,·,-1.64,·,·,·,·,·,·
O=c1oc2ccccc2c(Nc2cc3ccccc3cc2O)c1[N+](=O)[O-],-6.7,-117.7,-1.4,-10.2,1.74,-4.3*,0.00647,0.00457,?,0.00646,0.0161*,0.00832*

# Screening results (PubChem)
